Laboratory results as given in ChEMBL document CHEMBL1806486, “Discovery and evaluation of 3-phenyl-1H-5-pyrazolylamine-based derivatives as potent, selective and efficacious inhibitors of FMS-like tyrosine kinase-3 (FLT3)” (Bioorg Med Chem, 2011).

Experiments:
[1] = biological target: T1, Vascular endothelial growth factor receptor 1 (Homo sapiens, UniProt P17948); assay: Inhibition of recombinant GST-tagged VEGFR1 expressed in Sf9 insect cells after 120 mins by Kinase-Glo assay
Outline: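 GST-VEGFR1 (R781–I1338) or GST-VEGFR2 (V789–V1356) kinase domain, 50–100 ng, from Sf9 cells. Read-out was Kinase-Glo Plus luminescence.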

[2] = Ratio GI50 for human MOLM13 cells to IC50 for GST-tagged FLT3 expressing wild type kinase domain; assay type: functional, MOLM-13
[3] = biological target: T2, Vascular endothelial growth factor receptor 2 (Homo sapiens, UniProt P35968); assay: Inhibition of recombinant GST-tagged VEGFR2 expressed in Sf9 insect cells after 120 mins by Kinase-Glo assay; assay type: cell-based
MOLM-13 = assay: Antiproliferation activity against human MOLM13 cells expressing FLT3 mutation assessed as cell viability after 72 hrs by MTS method; assay type: functional; conditions: MOLM-13, 72 h
Aurora kinase A = biological target: T3, Aurora kinase A (Homo sapiens, UniProt O14965); assay: Inhibition of recombinant GST-tagged Aurora A expressed in Sf9 insect cells after 90 mins by Kinase-Glo assay
T3 sequence (O14965 whole entry): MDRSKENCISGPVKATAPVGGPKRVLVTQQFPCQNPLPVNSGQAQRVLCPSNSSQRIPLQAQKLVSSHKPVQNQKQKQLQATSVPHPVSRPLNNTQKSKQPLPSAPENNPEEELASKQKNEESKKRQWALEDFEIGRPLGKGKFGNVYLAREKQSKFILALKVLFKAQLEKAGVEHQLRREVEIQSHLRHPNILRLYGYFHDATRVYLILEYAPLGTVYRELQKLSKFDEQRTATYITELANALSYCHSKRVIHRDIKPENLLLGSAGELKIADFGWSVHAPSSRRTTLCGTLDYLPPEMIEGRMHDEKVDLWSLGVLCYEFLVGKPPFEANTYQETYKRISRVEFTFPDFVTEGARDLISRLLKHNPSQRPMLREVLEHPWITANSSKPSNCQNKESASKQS
Outline: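 GST-Aurora A kinase domain (S123–S401, 150 ng) from Sf9 cells. Buffer was 50 mM Tris-HCl pH 7.4 with 10 mM NaCl, 10 mM MgCl2, 0.01% BSA and 1 mM DTT. Kinase-Glo Plus was added for 20 min at 25 °C before the luminescence read.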

[4] = biological target: T4, Receptor-type tyrosine-protein kinase FLT3 (Homo sapiens, UniProt P36888); assay: Inhibition of GST-tagged FLT3 expressing wild type kinase domain expressed in Sf9 insect cells after 4 hrs by Kinase-Glo assay
T4 sequence (P36888 whole entry): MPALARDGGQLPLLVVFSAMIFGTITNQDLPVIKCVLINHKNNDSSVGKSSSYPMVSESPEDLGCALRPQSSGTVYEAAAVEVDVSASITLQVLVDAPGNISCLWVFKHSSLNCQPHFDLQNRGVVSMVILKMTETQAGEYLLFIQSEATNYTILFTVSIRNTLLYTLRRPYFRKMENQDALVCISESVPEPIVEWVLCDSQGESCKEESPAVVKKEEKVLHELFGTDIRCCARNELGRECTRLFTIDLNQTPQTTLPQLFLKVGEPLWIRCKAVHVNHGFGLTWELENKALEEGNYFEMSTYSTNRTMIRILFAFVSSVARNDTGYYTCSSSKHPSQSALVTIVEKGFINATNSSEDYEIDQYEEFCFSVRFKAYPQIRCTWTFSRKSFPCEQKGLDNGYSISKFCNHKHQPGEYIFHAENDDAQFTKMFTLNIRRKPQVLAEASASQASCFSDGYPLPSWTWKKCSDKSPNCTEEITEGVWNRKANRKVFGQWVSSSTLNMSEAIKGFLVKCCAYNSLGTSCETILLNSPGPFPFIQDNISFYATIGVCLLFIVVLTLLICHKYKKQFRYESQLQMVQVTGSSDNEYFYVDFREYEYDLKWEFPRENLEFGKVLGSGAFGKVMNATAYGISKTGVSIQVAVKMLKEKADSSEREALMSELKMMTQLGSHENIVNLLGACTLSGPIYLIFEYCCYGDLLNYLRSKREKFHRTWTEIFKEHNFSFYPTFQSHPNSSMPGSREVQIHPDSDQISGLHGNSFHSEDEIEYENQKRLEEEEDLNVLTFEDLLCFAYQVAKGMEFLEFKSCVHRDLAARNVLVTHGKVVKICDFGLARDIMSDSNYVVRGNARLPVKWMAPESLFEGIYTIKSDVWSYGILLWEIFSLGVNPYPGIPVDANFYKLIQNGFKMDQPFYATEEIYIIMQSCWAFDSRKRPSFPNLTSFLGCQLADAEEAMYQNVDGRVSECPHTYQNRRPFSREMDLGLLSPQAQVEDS

[5] = biological target: T2, Vascular endothelial growth factor receptor 2; assay: Inhibition of recombinant GST-tagged VEGFR2 expressed in Sf9 insect cells at 1 uM after 120 mins by Kinase-Glo assay
MOLT-4 = assay: Antiproliferation activity against human MOLT4 after 72 hrs by MTS method; assay type: functional; conditions: MOLT-4, 72 h
K562 = assay: Antiproliferation activity against human K562 cells expressing wild type BCR/ABL after 72 hrs by MTS method; assay type: functional; conditions: K562, 72 h
MV4-11 = assay: Antiproliferation activity against FLT3/ITD harboring human MV4-11 cells after 72 hrs by MTS method; assay type: functional; conditions: MV4-11, 72 h
U-937 = assay: Antiproliferation activity against human FLT3 gene-deficient U937 cells after 72 hrs by MTS method; assay type: functional; conditions: U-937, 72 h
[6] = Antiproliferation activity against human RS4:11 cells expressing wild type FLT3 after 72 hrs by MTS method; assay type: functional; conditions: RS4-11, 72 h
[7] = biological target: T1, Vascular endothelial growth factor receptor 1; assay: Inhibition of recombinant GST-tagged VEGFR1 expressed in Sf9 insect cells at 1 uM after 120 mins by Kinase-Glo assay

T2 sequence (P35968 whole entry): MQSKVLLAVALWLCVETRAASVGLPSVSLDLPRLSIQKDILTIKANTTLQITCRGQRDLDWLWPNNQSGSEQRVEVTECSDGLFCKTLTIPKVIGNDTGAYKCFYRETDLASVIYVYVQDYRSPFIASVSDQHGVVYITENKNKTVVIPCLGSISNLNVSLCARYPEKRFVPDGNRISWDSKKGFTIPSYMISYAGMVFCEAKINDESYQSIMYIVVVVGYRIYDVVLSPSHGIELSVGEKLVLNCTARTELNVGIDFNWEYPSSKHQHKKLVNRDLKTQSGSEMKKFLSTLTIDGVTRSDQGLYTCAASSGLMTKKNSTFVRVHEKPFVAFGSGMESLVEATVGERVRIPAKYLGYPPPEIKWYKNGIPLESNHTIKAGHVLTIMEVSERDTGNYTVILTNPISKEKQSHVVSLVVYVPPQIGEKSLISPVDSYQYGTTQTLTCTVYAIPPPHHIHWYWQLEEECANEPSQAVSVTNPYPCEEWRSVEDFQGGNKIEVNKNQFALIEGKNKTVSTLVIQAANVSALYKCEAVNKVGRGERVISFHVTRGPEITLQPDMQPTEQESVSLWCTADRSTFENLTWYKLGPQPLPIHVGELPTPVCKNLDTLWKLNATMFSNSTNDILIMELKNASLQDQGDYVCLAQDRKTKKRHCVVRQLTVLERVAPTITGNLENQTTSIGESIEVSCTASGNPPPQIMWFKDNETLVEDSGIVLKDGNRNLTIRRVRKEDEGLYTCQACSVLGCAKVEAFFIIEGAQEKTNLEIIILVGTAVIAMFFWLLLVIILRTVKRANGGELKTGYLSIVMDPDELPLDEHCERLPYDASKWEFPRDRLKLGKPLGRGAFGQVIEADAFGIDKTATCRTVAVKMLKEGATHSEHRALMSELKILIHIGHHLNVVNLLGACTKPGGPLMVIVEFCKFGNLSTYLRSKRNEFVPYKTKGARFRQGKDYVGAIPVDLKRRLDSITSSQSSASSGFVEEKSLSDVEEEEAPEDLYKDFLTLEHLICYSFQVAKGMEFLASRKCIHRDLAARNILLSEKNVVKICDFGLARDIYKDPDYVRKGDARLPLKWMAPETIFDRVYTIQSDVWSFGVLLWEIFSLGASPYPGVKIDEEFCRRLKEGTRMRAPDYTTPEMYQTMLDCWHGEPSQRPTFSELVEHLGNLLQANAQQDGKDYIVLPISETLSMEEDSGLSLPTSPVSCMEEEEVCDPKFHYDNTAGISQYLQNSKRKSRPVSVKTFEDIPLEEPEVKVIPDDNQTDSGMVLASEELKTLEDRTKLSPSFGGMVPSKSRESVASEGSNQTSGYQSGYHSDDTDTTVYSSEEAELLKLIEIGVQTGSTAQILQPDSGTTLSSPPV
T1 sequence (P17948 whole entry, the tested form may be a part): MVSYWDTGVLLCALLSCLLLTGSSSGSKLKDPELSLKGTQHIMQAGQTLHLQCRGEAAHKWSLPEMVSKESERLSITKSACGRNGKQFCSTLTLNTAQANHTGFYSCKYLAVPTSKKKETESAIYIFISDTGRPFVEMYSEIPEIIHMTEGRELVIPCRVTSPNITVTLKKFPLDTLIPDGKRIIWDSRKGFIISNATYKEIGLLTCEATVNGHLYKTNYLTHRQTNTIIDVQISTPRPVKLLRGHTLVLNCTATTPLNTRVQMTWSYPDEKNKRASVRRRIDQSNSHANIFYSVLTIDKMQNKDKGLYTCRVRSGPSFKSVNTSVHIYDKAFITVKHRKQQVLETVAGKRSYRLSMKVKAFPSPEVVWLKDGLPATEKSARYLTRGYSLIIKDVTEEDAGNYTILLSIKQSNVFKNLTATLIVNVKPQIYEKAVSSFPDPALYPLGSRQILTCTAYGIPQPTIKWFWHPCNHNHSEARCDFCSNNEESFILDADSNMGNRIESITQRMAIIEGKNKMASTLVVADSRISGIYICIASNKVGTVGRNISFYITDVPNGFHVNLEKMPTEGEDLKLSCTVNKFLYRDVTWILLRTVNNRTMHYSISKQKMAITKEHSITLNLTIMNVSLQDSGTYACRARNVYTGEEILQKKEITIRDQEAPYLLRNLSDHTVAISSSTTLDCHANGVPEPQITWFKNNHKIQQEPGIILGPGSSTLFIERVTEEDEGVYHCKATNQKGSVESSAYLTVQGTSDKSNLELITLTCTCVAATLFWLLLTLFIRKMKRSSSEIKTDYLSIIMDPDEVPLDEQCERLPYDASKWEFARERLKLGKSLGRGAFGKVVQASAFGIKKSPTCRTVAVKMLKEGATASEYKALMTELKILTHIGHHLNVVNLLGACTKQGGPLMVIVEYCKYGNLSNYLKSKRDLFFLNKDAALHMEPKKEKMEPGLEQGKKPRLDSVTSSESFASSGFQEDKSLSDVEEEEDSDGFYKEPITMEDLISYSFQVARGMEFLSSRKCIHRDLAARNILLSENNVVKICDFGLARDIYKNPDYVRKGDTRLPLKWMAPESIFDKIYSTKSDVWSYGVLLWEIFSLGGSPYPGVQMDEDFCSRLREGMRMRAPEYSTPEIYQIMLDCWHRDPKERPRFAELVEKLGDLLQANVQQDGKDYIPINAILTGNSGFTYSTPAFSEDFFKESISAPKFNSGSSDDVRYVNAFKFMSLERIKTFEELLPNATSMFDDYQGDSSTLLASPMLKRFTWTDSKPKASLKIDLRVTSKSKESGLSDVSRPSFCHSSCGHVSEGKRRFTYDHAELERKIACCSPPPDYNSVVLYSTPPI

**Q.** What does the source list for `Cc1nc(Nc2cc(-c3cccc(NS(=O)(=O)c4ccccc4)c3)n[nH]2)cc(N2CCC(O)CC2)n1`?
**A.** IC50 [1]: > 1000 nM; Ratio [2]: 12; IC50 [3]: > 1000 nM; GI50 (MOLM-13): 120 nM; IC50 (Aurora kinase A): 540 nM; IC50 [4]: 10 nM

**Q.** For `Cc1nc(NCCCN2CCOCC2)cc(Nc2cc(-c3cccc(NS(=O)(=O)c4ccccc4)c3)n[nH]2)n1`, which IC50 [1] is on record?
**A.** Its IC50 is over 1000 nM.

**Q.** What about the inhibition [5] of the same compound?
**A.** The inhibition was 55%.

**Q.** And the GI50 (MOLM-13)?
**A.** Its GI50 is 380 nM.

**Q.** What about the IC50 (Aurora kinase A) of the same compound?
**A.** The IC50 was 680 nM.

**Q.** What about the IC50 [4] of the same compound?
**A.** Its IC50 is 10 nM.

**Q.** Which GI50 (MOLT-4) does the source give for `Cc1ccc(F)c(NC(=O)Nc2ccc(-c3cccc4[nH]nc(N)c34)cc2)c1` [LINIFANIB] here?
**A.** Its GI50 is 6.7 µM.

**Q.** What about the GI50 (K562) of the same compound?
**A.** Its GI50 is over 20 µM.

**Q.** What about the GI50 (MV4-11) of the same compound?
**A.** The GI50 was 40 nM.

**Q.** And the GI50 (U-937)?
**A.** The GI50 was 19 µM.

**Q.** And the GI50 [6]?
**A.** Its GI50 is 9.2 µM.

**Q.** What does the source list for `O=C(Nc1cc(-c2cccc(NS(=O)(=O)c3ccccc3)c2)n[nH]1)c1ccc(CN2CCOCC2)cc1`?
**A.** IC50 [3]: 560 nM; GI50 (MOLM-13): 67 nM; inhibition [7]: 52%; IC50 (Aurora kinase A): 220 nM; IC50 [4]: 350 nM
